# Compound activity as filed in PubChem.
# MrgX1 ag – agonists of human MrgX1 receptor. Q96LB2. B-score at 10 µM. 0.44% of 310,000 active. MrgX1-HEK293 cells, Fluo-4 calcium fluorescence, agonist mode; stronger effect = higher value;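 active means calcium response B-score plate-corrected fluorescence ratio at least 3 library SD, with starting fluorescence B-score inside 5 SD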
# Target sequence (Q96LB2 whole entry, looked up): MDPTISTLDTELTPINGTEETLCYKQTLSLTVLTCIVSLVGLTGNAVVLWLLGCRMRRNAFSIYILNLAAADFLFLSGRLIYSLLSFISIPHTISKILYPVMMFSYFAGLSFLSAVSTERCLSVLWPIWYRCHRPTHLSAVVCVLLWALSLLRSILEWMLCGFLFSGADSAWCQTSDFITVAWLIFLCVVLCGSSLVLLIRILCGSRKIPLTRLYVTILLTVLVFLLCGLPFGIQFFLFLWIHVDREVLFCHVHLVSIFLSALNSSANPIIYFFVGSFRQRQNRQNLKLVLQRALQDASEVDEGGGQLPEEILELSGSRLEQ
#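 Test system: Stable human MrgX1 HEK293 cell line | Schedule: Overnight plating before 1 h dye loading | Read-out basis: Baseline-normalised fluorescence change ratio, B-scored | Detection: Kinetic calcium dye fluorescence, Fluo-4 NW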
# RGS4 act – potentiators or activators of RGS4; 0.92% of 310,000 active; HEK293 M3R/inducible RGS4, carbachol calcium flux Fluo4; stronger effect = lower value; B-score at 10 µM; AID 463111;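 active means B-score of the integrated calcium signal more than 4 SD below the library mean, with starting fluorescence not abnormally high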;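 further: negative B-score means reduced calcium response which marks RGS4 activation or potentiation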
#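 Also added: carbachol at ECmax as muscarinic agonist stimulus; Assay system: HEK293 cells with stable M3R and inducible RGS4; Timing: overnight RGS4 induction, 30 min dye load 37 °C, 20 min compound RT; Measured by: Fluo4-AM (2 µM) calcium-flux fluorescence, kinetic read.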
# MrgX1 allo act – human MrgX1 positive allosteric modulation, primary screen; MrgX1-HEK293, Fluo-4 calcium flux, FDSS; stronger effect = higher value; B-score at 10 µM; 0.63% of 310,000 active;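 active means plate-corrected calcium response at least 3 library SD above typical, normal starting fluorescence, not activating the receptor alone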;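 further: compound read alongside a low EC10 to EC30 dose of BAM8-22 agonist; peak minus trough fluorescence over baseline measured at the second addition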
# MrgX1 antagonist – antagonists of human MrgX1 receptor. Q96LB2. MRGX1-HEK293 calcium flux, Fluo-4, BAM8-22 antagonism; stronger effect = lower value. B-score at 10 µM. 1.3% of 310,000 active. AID 588676;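 active means calcium-response B-score plate-corrected more than 3 library SD below zero, starting fluorescence within 5 deviations, no agonist response on first addition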;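 further: peak minus trough fluorescence over baseline after final BAM8-22 challenge near maximal dose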
# RGS4 block – human RGS4 inhibition | AID 463165 | 0.45% of 310,000 active | HEK293 M3R/RGS4 inducible, Fluo-4 calcium flux; stronger effect = higher value; triggered by carbachol at its EC20 | P49798 | B-score at 10 µM;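 active means B-score, a plate-corrected calcium signal, over three deviations above library mean, with baseline fluorescence within five deviations of library mean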;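 further: RGS4 expression induced by doxycycline in cells with stable M3 receptor; B-score is computed from the integrated fluorescence ratio over baseline after carbachol; higher B-score means a larger calcium signal and so more RGS4 inhibition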
# Target sequence (P49798 whole entry, looked up): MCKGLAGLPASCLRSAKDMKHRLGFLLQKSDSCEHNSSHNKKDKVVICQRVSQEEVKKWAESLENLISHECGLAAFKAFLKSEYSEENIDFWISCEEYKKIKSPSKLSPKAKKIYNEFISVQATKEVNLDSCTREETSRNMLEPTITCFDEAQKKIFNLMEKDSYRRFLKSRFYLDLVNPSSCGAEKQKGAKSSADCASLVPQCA
# MrgX1 antag conf – confirmation of human MrgX1 receptor antagonists | shares compounds with MrgX1 antagonist | MrgX1-HEK293, BAM8-22 calcium flux, Fluo-4; stronger effect = lower value | remaining BAM8-22 calcium response % of control (stronger effect = lower value), % at 10 µM | 19% of 2,300 active;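 active means remaining agonist calcium response no higher than 100% minus 3 SD of agonist-only control wells, with starting fluorescence near control levels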;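 further: agonist BAM8-22 given at a near maximal EC90 to ECmax level; peak minus minimum fluorescence divided by baseline after agonist addition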
# HEK293 Ca flux – activity in parental HEK293 cells lacking MrgX1; shares compounds with MrgX1 antagonist; Fluo-4 calcium fluorescence, FDSS; fluorescence ratio F(max-min)/F0 at 10 µM; 2% of 4,000 active; AID 624111;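 active means duplicate-averaged calcium fluorescence ratio at least three times the standard deviation of buffer wells, a nonspecific response in parental cells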
# HEK293 Ca counter – activity in parental HEK293 cells without MrgX1; parental HEK293 calcium flux, Fluo-4 fluorescence ratio; stronger effect = higher value; shares compounds with MrgX1 antagonist; fluorescence ratio F(max-min)/F0 at 10 µM; AID 624114; 0.4% of 4,000 active;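 active means calcium fluorescence ratio, averaged over duplicates, at least 3 SD of the buffer-well ratio, meaning a nonspecific response in receptor-free cells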;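 further: untransfected parental HEK293 lacking MrgX1 used as counterscreen for MrgX1 allosteric activators; fluorescence change taken during the second addition on a kinetic imager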
# HEK293 Ca cntr2 – MrgX1 activator counter-screen hit in parental HEK293 cells. shares compounds with MrgX1 antagonist. Fluo-4 calcium fluorescence (FDSS); stronger effect = higher value. fluorescence ratio F(max-min)/F0 at 10 µM. 8.7% of 4,000 active. AID 624115;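 active means calcium fluorescence ratio at least three times the spread of buffer wells, meaning a non-specific response in parental cells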
# Starred values were filed as active, the others as inactive; i = inactive; . = not tested or not shown. An excerpt weighted towards active compounds, which were near 3.5% of everything screened.
SMILES,MrgX1 ag,RGS4 act,MrgX1 allo act,MrgX1 antagonist,RGS4 block,MrgX1 antag conf,HEK293 Ca flux,HEK293 Ca counter,HEK293 Ca cntr2
CN(C)CCCNC(=O)/C(=N\O)c1ccccc1,i,i,i,i,i,.,.,.,.
Cc1cccc(C)c1NC(=O)CSc1nc(C2CC2)nc2ccccc12,i,i,i,i,i,.,.,.,.
CCN(CC)CCOC(=O)C1(c2ccc([N+](=O)[O-])cc2)CCCC1,i,.,i,i,.,.,.,.,.
Nc1c(S(=O)(=O)c2cccs2)c2nc3ccccc3nc2n1CC1CCCO1 (stereo not given),i,.,i,-7*,.,i,i,i,i
Cc1ccc(C(=O)N2CCN(S(=O)(=O)c3ccccc3)CC2)s1,i,i,i,i,i,.,.,.,.
O=C(c1ccc(N2CCOCC2)c([N+](=O)[O-])c1)N1CCCC(C(F)(F)F)C1 (stereo not given),i,i,i,i,i,.,.,.,.
COc1ccc(-c2csc(NC(=O)c3cc(C)oc3C)n2)cc1OC,i,i,i,-4.9*,i,71%*,i,i,i
Cc1cc2sc3nc(=O)n(-c4ccccc4)c(=O)n3c2cc1C,i,i,i,i,i,.,.,.,.
O=C(Cc1cccc2ccccc12)NCCOc1ccccc1F,i,i,i,i,i,.,.,.,.
CCOc1ccc2oc(=O)cc(CN3CCOCC3)c2c1,i,i,i,-7.3*,i,i,i,i,i
COC(=O)C1=C(C)NC(=O)CC1c1ccc(F)c(Br)c1 (stereo not given),i,i,i,-4.6*,i,i,i,i,i
O=C(NCc1ccccn1)c1cccc(NS(=O)(=O)c2ccccc2F)c1,i,i,i,i,i,.,.,.,.
O=C(CNC(c1ccccc1)c1ccccc1)Nc1c(F)cccc1F,i,i,i,i,i,.,.,.,.
CCOC(=O)C1=C(C)NC(=O)NC1C(C)C (stereo not given),i,i,i,i,i,.,.,.,.
CCC(C(=O)NCc1ccco1)N(C(=O)CNS(=O)(=O)c1ccccc1)C1CCCCC1 (stereo not given),i,i,i,i,i,.,.,.,.
COc1ccccc1N1CCN(C(=O)CN(c2ccc(C)c(C)c2)S(C)(=O)=O)CC1,i,i,i,-4.8*,i,i,i,i,i
COc1ccccc1-n1c(C)nc2cc(C(=O)O)ccc21,i,i,i,-4.8*,i,i,i,i,i
COc1ccccc1C(=O)NC1CCCCCCC1,i,i,i,-11*,i,i,i,i,i
COc1cccc(CNC(=O)Cn2cccc2)c1,i,i,i,-9.8*,i,81%*,i,i,i
O=C(CSc1nnnn1-c1cccc2c1CCCC2)NC1CCCC1,i,i,i,-4.5*,i,i,i,i,i
O=C(C1CCN(S(=O)(=O)c2ccc(-n3cnnn3)cc2)CC1)N1CCCCC1,i,i,i,i,i,.,.,.,.
COCCn1c(=S)[nH]c2cc(OC)c(OC)cc2c1=O,i,i,i,-9.1*,i,i,i,i,i
Cc1ccc(NC(=O)NC2CCCc3ccccc32)cc1 (stereo not given),i,i,i,-5.3*,i,i,i,i,i
CCOC(=O)c1ccc(-c2csc(NC(=O)CN3CCC(C)CC3)n2)cc1,i,i,i,i,i,.,.,.,.
CCCCCOc1ccc(OC(=O)c2ccncc2)cc1,i,i,i,i,i,.,.,.,.
SMILES,MrgX1 ag,RGS4 act,MrgX1 allo act,MrgX1 antagonist,RGS4 block,MrgX1 antag conf,HEK293 Ca flux,HEK293 Ca counter,HEK293 Ca cntr2
C=C(C)C(=O)Oc1ccc(N2C(=O)[C@@H]3C4C=CC(C4)[C@@H]3C2=O)cc1,i,i,i,i,i,.,.,.,.
Cc1ccc(C(=O)N/C(=C\c2cccc([N+](=O)[O-])c2)C(=O)Nc2cccc(C(=O)O)c2)cc1,i,i,i,i,i,.,.,.,.
CN1C(=O)C(=O)/C(=C(/O)c2ccc(Br)cc2)C1c1ccccc1F (stereo not given),i,i,i,i,i,.,.,.,.
c1ccc(-c2nc(-c3ccncc3)no2)cc1,i,i,i,-7.6*,i,i,i,i,i
C=CCn1c(O)c(CN2CCOCC2)c(C)c(C#N)c1=O,i,i,i,-6.4*,i,i,i,i,i
CCCCCNC(=O)c1cc(S(=O)(=O)N2CCCCC2)ccc1F,i,i,i,-7.9*,i,i,i,i,i
N#Cc1c(NCCN)nc(-c2ccco2)c2c1CCCC2,i,i,i,i,i,.,.,.,.
C/C(=N/NC(=O)c1cc(C)[nH]n1)c1ccncc1,i,i,i,i,i,.,.,.,.
COc1cc(OC)c(NS(=O)(=O)c2cc3[nH]c(=O)c(=O)[nH]c3cc2C)cc1Cl,i,i,i,i,i,.,.,.,.
CCn1c2ccccc2c2cc(NC(=O)COC(=O)c3ccc(O)cc3)ccc21,i,i,i,-7.7*,i,i,i,i,i
CC(=O)N1CCSc2ccc(S(=O)(=O)NCCc3ccc(Cl)cc3)cc21,i,i,i,-5*,i,i,i,i,i
COC(=O)c1cccc(NC(=O)CSc2nc3cccnc3n2C)c1,i,.,i,-4.8*,.,74%*,i,i,i
O=C(Nc1sc2c(c1C(=O)O)CCC2)c1cccs1,i,i,i,i,i,.,.,.,.
